A3A deaminase – human APOBEC3A DNA deaminase inhibition; P31941; inhibition, % at 20 µM; actives 0.41% (n = 330,000); recombinant A3A, FAM/TAMRA ssDNA deamination fluorescence;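 active = at least 40% inhibition at 20 µM here, with at most 30% in a related deaminase screen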;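 also: plate controls were A3A with DMSO for no effect and wells lacking A3A enzyme for full effect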
ABHD5 PLIN5 PPI – inhibitors of human ABHD5-perilipin-5 interaction | Q00G26+Q8WTS1 | Split G. princeps luciferase complementation, luminescence, 4 h | inhibition, % at 4 µM | actives 0.78% (n = 360,000) | AID 602281;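 active = inhibition above the mean inhibition across every tested compound plus 3 SD, cut at about 22% in these data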;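 also: 0% = DMSO only wells and the 100% control is not disclosed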
PRMT1 FP inh – PRMT1 (human) inhibition, primary screen. inhibition, % at 2.79 µM. Q99873. actives 1.3% (n = 370,000). recombinant PRMT1, activity-based probe fluorescence polarization;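 active = inhibition above about 21% made by adding two undisclosed values, limit read from the data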
Target sequence (Q99873 whole entry, looked up): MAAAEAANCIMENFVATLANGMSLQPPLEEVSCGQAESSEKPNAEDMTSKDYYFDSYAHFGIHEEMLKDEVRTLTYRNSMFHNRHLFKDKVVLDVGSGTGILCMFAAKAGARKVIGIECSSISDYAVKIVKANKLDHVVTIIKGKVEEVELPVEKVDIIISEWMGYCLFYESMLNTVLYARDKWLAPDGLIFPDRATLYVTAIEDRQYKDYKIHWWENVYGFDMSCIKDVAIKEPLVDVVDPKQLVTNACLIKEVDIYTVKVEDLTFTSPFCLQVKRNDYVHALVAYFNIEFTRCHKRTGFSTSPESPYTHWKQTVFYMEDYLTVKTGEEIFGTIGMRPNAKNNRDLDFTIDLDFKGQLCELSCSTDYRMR
core dimer inh – blocks dimerization of HCV core protein; AID 1899; inhibition, % at 5 µM; TR-FRET GST/Flag-core106 dimerization, 1536-well; actives 0.33% (n = 300,000);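 active = inhibition above the mean of all tested compounds plus 3 SD, set per screening campaign, cut at about 45% in these data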
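Material: GST/Flag-tagged HCV core106 proteins. Incubation: 4 h, 22.5 °C incubation. Read-out basis: inhibition (%) from 671 over 617 nm ratio. Measured by: TR-FRET, excitation 340 nm, emission 617 and 671 nm.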
NS3 helicase inh – inhibitors of Hepatitis C virus NS3 helicase | actives 0.56% (n = 290,000) | NS3 helicase DNA unwinding, Cy5 molecular beacon fluorescence | inhibition, % at 10.9 µM;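 active = inhibition above the mean of all tested compounds plus 3 SD, set per campaign, cut at about 35% in these data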;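 also: 0% = DMSO wells and 100% = thioflavine S control wells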
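Measured by: Cy5 fluorescence, 0 and 60 min reads / Assay system: NS3 helicase fragment of HCV / Control set: low DMSO, high thioflavine S at 110 µM / Times: 1 h reaction at 25 °C, ATP-initiated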
APOBEC3G inh – inhibitors of human APOBEC3G DNA deaminase. recombinant A3G, ssDNA deamination FAM/TAMRA fluorescence. actives 0.28% (n = 330,000). AID 493012. inhibition, % at 20 µM. Q9HC16;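 active = inhibition of at least 40% at 20 µM, with no more than 30% in the related APOBEC3A deaminase screen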;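 also: plate controls were DMSO wells with A3G for no effect and wells lacking A3G enzyme for full effect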
The depositor's hits bear a star; nt = not tested or not shown. This is a sample that favours compounds with a hit; in the whole collection about 2.9% have one here.

SMILES	A3A deaminase	ABHD5 PLIN5 PPI	PRMT1 FP inh	core dimer inh	NS3 helicase inh	APOBEC3G inh
O=C(O)CCN1CCc2ccccc2C1c1ccncc1 (stereo not drawn)	0	4	0	-1	1	4
NS(=O)(=O)c1ccc(N=Nc2c(O)c(C(=O)O)cc3ccccc23)cc1	5	-11	12	-3	35	0
COc1cc(OC)c(OC)cc1/C=C/c1cc(C(F)(F)F)[nH]c(=O)n1	-2	5	-2	2	-8	-5
Cc1ccc(S(=O)(=O)Nc2cc3c4c(c2)CCN4C(=O)CC3)cc1	-2	10	-3	-4	nt	-6
NC(=O)c1ccccc1NC(=O)/C=C/C(=O)O	-6	-3	3	-4	-2	-7
CC(C)(C)C(=O)COC(=O)c1c2c(nc3ccccc13)CCC2	13	-5	-3	54*	26	0
COc1ccc(OC)c(/C=N/NC(=O)CCc2ccc(O)c(O)c2)c1	3	3	48*	-12	14	0
O=C(O)Cc1c[nH]c2cccc(O)c12	43	10	32*	-36	32	33
CS(=O)(=O)c1sc(C#N)c2c1C(=O)CC(c1ccccc1)C2 (stereo not drawn)	4	57*	19	11	-5	-1
CCCCCCn1cc(CN2CC(N3CCN(CCO)CC3)CS2(=O)=O)nn1 (stereo not drawn)	nt	-2	2	nt	nt	nt
CC(C)N(C(C)C)S(=O)(=O)c1ccc(Cl)nc1	2	-3	-7	-2	-4	-7
N#CCC(=O)Nc1ccc(C(=O)OCC(=O)N2CCN(C(=O)c3ccco3)CC2)cc1	-1	-2	0	nt	nt	-4
Cc1nn(-c2ccc(Cl)cc2)c(Cl)c1/C=N/NC(=O)c1ccc(NS(=O)(=O)c2cccs2)cc1	1	10	6	54*	nt	-4
CCOc1ccc(C(=O)CC(C(=O)O)N2CCCCC2)cc1 (stereo not drawn)	-2	85*	nt	nt	nt	6
Cc1cc(C(=O)NCc2ccco2)on1	1	8	24*	2	13	-9
Cc1c(C(=O)OC(C)C(=O)N(C)Cc2ccccc2)oc2ccccc12 (stereo not drawn)	-2	-5	1	nt	nt	-4
O=C(CSC1=NCCS1)Nc1nc2ccccc2s1	-4	-6	42*	-2	0	-13
C[C@H]1COc2cc(Br)ccc2S(=O)(=O)N1Cc1cn(Cc2ccc(C(F)(F)F)cc2)nn1	nt	nt	1	nt	nt	nt
CC(C)NS(=O)(=O)c1ccc(CCC(=O)N2CCc3ccccc3C2)cc1	-2	-6	-3	7	-21	-6
COC(=O)c1cccc(Cn2ccc3ccc(-c4ccc5ccn(Cc6cccc(C(=O)OC)c6)c5c4)cc32)c1	nt	nt	-5	nt	nt	nt
CCCCC(=O)NC(c1ccc(Cl)cc1)c1ccc2cccnc2c1O (stereo not drawn)	1	22*	-8	1	35	-4
CC(=O)Nc1ccc(CN2C(=O)C(C)ON=C2c2ccccc2-c2ccco2)cc1 (stereo not drawn)	nt	11	23*	nt	nt	nt
c1ccc(C[n+]2csc3ccccc32)cc1	-2	14	84*	-1	0	2
COc1ccc2cc(C3CC=C(CO)CN3S(=O)(=O)c3ccccc3[N+](=O)[O-])n(C(=O)OC(C)(C)C)c2c1 (stereo not drawn)	nt	4	-1	nt	nt	nt
CC(=O)Nc1ccc(N2C(=O)c3cccc4c(O)ccc(c34)C2=O)cc1	-18	-5	109*	-7	8	-49
SMILES	A3A deaminase	ABHD5 PLIN5 PPI	PRMT1 FP inh	core dimer inh	NS3 helicase inh	APOBEC3G inh
Cc1ccc(/C=C/C(=O)NCc2ccco2)o1	12	nt	13	5	7	14
COC(=O)C1CN(Cc2cn(Cc3ccc(C)cc3)nn2)CCS(=O)(=O)N1Cc1ccc(C)cc1 (stereo not drawn)	nt	nt	-3	nt	nt	nt
CN(C)[C@H]1CCN(c2ccc3c(c2)O[C@@H]2CCN(C2)S3(=O)=O)C1	nt	nt	5	nt	nt	nt
CCOc1ccc(-n2c(SCC(=O)Nc3ccc(S(=O)(=O)Nc4nccs4)cc3)nnc2-c2ccc(C(C)(C)C)cc2)cc1	nt	nt	4	nt	nt	nt
CCc1sc(C(=O)Nc2ccc(N3CCOCC3)cc2)cc1C	-3	3	-1	nt	nt	-6
CCN=C1NC(CCc2ccccc2)C(C(=O)OC)=C(C)N1Cc1ccccc1C(F)(F)F (stereo not drawn)	nt	nt	0	nt	nt	nt

Source: PubChem
